Experimental data pooled from the literature.
Compare with care: the assays were run in different laboratories.
Target: Dual specificity protein kinase CLK1 (CLK1, Homo sapiens, UniProt P49759)

Structure (SMILES) | assay | conditions | endpoint | value
CCCCC(=O)Nc1ccc(-c2ccc3ncn(CCC)c(=O)c3c2)cn1 | binding, competition with immobilised ligand | 0.5 µM | remaining binding | 79%
C=CC(=O)N1CCC[C@@H](n2nc(-c3ccc(Oc4ccccc4)cc3)c3c(N)ncnc32)C1 | enzyme activity, inhibitor | 1 µM | inhibition | 23%
COc1ccc2oc(-c3ccc4nc(N)oc4c3)c/c(=N\c3ccccc3NC(=O)CCN)c2c1 | binding | 1 µM | remaining binding | 94%
C=CC(=O)N1CCC([C@@H]2CCNc3c(C(N)=O)c(-c4ccc(Oc5ccccc5)cc4)nn32)CC1 | enzyme activity, inhibitor | 1 µM | inhibition | 19%
CN1CCN(C(=O)c2ccc(NC(=O)Nc3ccc(N(C)c4ccnc(Nc5ccc(CS(C)(=O)=O)cc5)n4)cc3)cc2)CC1 | binding, competition with immobilised ligand | 1 µM | remaining binding | 84%
C1=C/COCc2cc(ccc2OCCN2CCCC2)Nc2nccc(n2)-c2cccc(c2)COC/1 | binding | 0.1 µM | remaining binding | 27%
C#Cc1cc(-c2cc(Nc3nc(N[C@@H](C)c4ccc(F)cn4)ncc3Cl)n[nH]2)ccc1C=O | enzyme activity, inhibitor | 0.2 µM | inhibition | 34.2%
Cc1cc(O)c(-c2ccc([C@@H](C)CN(C)C)cc2)c2c1[nH]c(=O)c1sccc12 | enzyme activity, inhibitor | 0.1 µM | inhibition | -7.55%
Cc1ccc(NC(=O)c2ccnc(C(F)(F)F)c2)cc1-c1cc(OCCO)nc(N2CCOCC2)c1 | binding, competition with immobilised ligand | 1 µM | remaining binding | 92%
